Reference: ChEMBL document CHEMBL5506013, “Mitochondria-Selective Dicationic Small-Molecule Ligand Targeting G-Quadruplex Structures for Human Colorectal Cancer Therapy” (J Med Chem, 2024)
pIC50, pKd: −log10 of the molar value. Activity calls are given as the source filed them. The calls are words filed in the database; no cut-off is given here.

Columns and labels:
Quadruplex DNA [1] = assay: Binding affinity to mito 0.5-16 G4 DNA (unknown origin) assessed as increase in fluorescence intensity by fluorescence spectrophotometric analysis; format: nucleic-acid assay
Method in brief: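 Oligonucleotides were pre-annealed at 95 °C for 10 min, then cooled slowly. Ligand (5 uM) was mixed with 20 uM DNA in buffer. Emission was collected over 550–800 nm, and enhancement was taken at 650 nm as F/F0.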

Quadruplex DNA [2] = assay: Binding affinity to Mito 81 G4 DNA (unknown origin) assessed as increase in CD signal at 5 uM at 265 nM by circular dichroism spectroscopic analysis; format: nucleic-acid assay
Quadruplex DNA [3] = assay: Binding affinity to mito 78 G4 DNA (unknown origin) assessed as dissociation constant measured upto 150 secs by isothermal titration calorimetry assay; format: nucleic-acid assay
Quadruplex DNA [4] = assay: Binding affinity to mito 55 G4 DNA (unknown origin) assessed as dissociation constant measured upto 150 secs by isothermal titration calorimetry assay; format: nucleic-acid assay
HCT-116 [5] = assay: Downregulation of ATP6 mRNA level in human HCT-116 cells at 0 to 4 uM measured after 48 hrs by qRT-PCR analysis; format: functional, cell-based; conditions: dose 0-4 µM
[6] = Drug localization in human HCT-116 cells transfected with Cy5-mito 0.5-16 G4 DNA at 4 uM incubated for 1 hr by hoechst33342 staining based analysis; format: ADME, cell-based; conditions: hct-116, 1 h
Method in brief: (§1)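 HCT116 cells transfected with Cy5-labelled DNA (excitation 635 nm) for 24 h. Ligand 4 uM added for 1 h, then Hoechst33342 1 uM for 30 min. Colocalization of ligand with Cy5 quantified by Pearson r from confocal images.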

HepG2 = assay: Antiproliferative activity against human HepG2 cells measured after 48 hrs by MTT assay; format: functional, cell-based; conditions: HepG2, 48 h
Method in brief: (§2)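 Cells exposed to the ligands for 48 h. Viability was read by MTT, and the IC50 was derived from the response.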

HCT-116 [7] = assay: Downregulation of ND5 mRNA level in human HCT-116 cells at 0 to 4 uM measured after 48 hrs by qRT-PCR analysis; format: functional, cell-based; conditions: dose 0-4 µM
[8] = Toxicity in BALB/c nude mouse assessed as change in neutrophil count at 5 mg/kg, iv administered every two days for 16 days; format: organism-based; conditions: in vivo, 384 h, time 16 day
Method in brief: (§3)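 HCT116 xenograft-bearing male Balb/c nude mice (6/group) dosed iv at 5 mg/kg every two days or with PBS. Whole blood collected at sacrifice on day 16 for hematology parameters.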

[9] = Toxicity in BALB/c nude mouse assessed as change in platelet count at 5 mg/kg, iv administered every two days for 16 days; format: organism-based; conditions: in vivo, 384 h, time 16 day; method in brief: as §3
Quadruplex DNA [10] = assay: Binding affinity to mito 0.5-16 G4 DNA (unknown origin) assessed as dissociation constant measured upto 450 secs by surface plasmon resonance assay; format: nucleic-acid assay
Method in brief: (§4)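 Surface plasmon resonance in buffer at 25 °C. Four G4-mtDNAs (Mito 78, Mito 55, Mito 29, Mito 0.5-16) and the hairpin HP19 served as substrates. Kd was derived from the sensorgrams.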

HCT-116 [11] = assay: Downregulation of COX1 protein level in human HCT-116 cells at upto 4 uM incubated for 48 hrs by Western blot analysis; format: functional, cell-based
DNA [12] = assay: Binding affinity to HP19 DNA (non-G4 DNA) (unknown origin) assessed as dissociation constant measured upto 150 secs by isothermal titration calorimetry assay; format: nucleic-acid assay
HFF-1 = assay: Downregulation of ND5 mRNA level in human HFF-1 cells at 0 to 4 uM measured after 48 hrs by qRT-PCR analysis; format: functional, cell-based; conditions: dose 0-4 µM
Quadruplex DNA [13] = assay: Binding affinity to Mito 0.5-16 G4 DNA (unknown origin) assessed as increase in CD signal at 5 uM at 290 nM by circular dichroism spectroscopic analysis; format: nucleic-acid assay
[14] = Drug localization in human HCT-116 cells by measuring red foci at 4 uM incubated for 1 hr in presence of RNA by hoechst33342 staining based analysis; format: ADME, cell-based; conditions: hct-116, 1 h
Method in brief: (§5)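 Live HCT116 cells loaded with ligand 4 uM for 1 h and Hoechst33342 1 uM for 30 min, then fixed. Fixed cells digested with 200 units DNase I or RNase A for 3 h. Red foci imaged by confocal microscopy in 100 cells. Mean ± SEM, t test.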

[15] = Toxicity in BALB/c nude mouse assessed as change in mean red blood cell volume at 5 mg/kg, iv administered every two days for 16 days; format: organism-based; conditions: in vivo, 384 h, time 16 day; method in brief: as §3
Quadruplex DNA [16] = assay: Binding affinity to mito 29 G4 DNA (unknown origin) assessed as dissociation constant measured upto 450 secs by surface plasmon resonance assay; format: nucleic-acid assay; method in brief: as §4
[17] = Drug localization in human HCT-116 cells by measuring red foci at 4 uM incubated for 1 hr in presence of DNA I by hoechst33342 staining based analysis; format: ADME, cell-based; conditions: hct-116, 1 h; method in brief: as §5
HCT-116 [18] = assay: Downregulation of ATP8 protein level in human HCT-116 cells at upto 4 uM incubated for 48 hrs by Western blot analysis; format: functional, cell-based
LoVo = assay: Antiproliferative activity against human LoVo cells measured after 48 hrs by MTT assay; format: functional, cell-based; method in brief: as §2
HCT-116 [19] = assay: Downregulation of ATP6 protein level in human HCT-116 cells at upto 4 uM incubated for 48 hrs by Western blot analysis; format: functional, cell-based
[20] = Toxicity in BALB/c nude mouse assessed as change in mean red blood cell hemoglobin concentration at 5 mg/kg, iv administered every two days for 16 days; format: organism-based; conditions: in vivo, 384 h, time 16 day; method in brief: as §3
DNA [21] = assay: Binding affinity to SS19 DNA (non-G4 DNA) (unknown origin) assessed as increase in CD signal at 5 uM by circular dichroism spectroscopic analysis; format: nucleic-acid assay
[22] = Drug localization in human HCT-116 cells transfected with Cy5-SS19 non G4 DNA at 4 uM incubated for 1 hr by hoechst33342 staining based analysis; format: ADME, cell-based; conditions: hct-116, 1 h; method in brief: as §1
HCT-116 [23] = assay: Induction of mitochondrial dysfunction in human HCT-116 cells assessed as decrease in ATP production at upto 4 uM incubated for 3 hrs by Seahorse XFe24 analyzer; format: functional, cell-based
Method in brief: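 Seahorse Mito-stress and glycolysis stress tests on HCT116 cells treated with ligand for 3 h. Oxygen consumption rate and extracellular acidification rate recorded.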

[24] = Drug localization in nucleus of human HCT-116 cells at upto 4 uM incubated for 1 hrs by hoechst33342 staining based live cell imaging analysis; format: ADME, subcellular; conditions: hct-116, 1 h
HCT-116 [25] = assay: Upregulation of p16 level in human HCT-116 cells at upto 4 uM measured after 72 hrs by Western blot analysis; format: functional, cell-based
Method in brief: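 HCT116 cells treated with ligand at 0-4 uM for 72 h. Lysates immunoblotted for Lamin B1, p53, p21, p16, gamma-H2A.x, caspase-3 and cleaved caspase-3, with beta-actin as loading control.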

Quadruplex DNA [26] = assay: Binding affinity to mito 81 G4 DNA (unknown origin) assessed as dissociation constant measured upto 150 secs by isothermal titration calorimetry assay; format: nucleic-acid assay
HCT-116 [27] = assay: Induction of apoptosis in human HCT-116 cells measured after 72 hrs by annexin V-BUV396 and 7-AAD staining based flow cytometry analysis; format: functional, cell-based; conditions: dose <= 4.0 µM
Method in brief: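 HCT116 cells treated at 0-4 uM for 72 h, stained with Annexin V-BUV396 and 7-AAD, and the apoptotic fraction quantified by flow cytometry.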

HCT-116 [28] = assay: Downregulation of COX3 protein level in human HCT-116 cells at upto 4 uM incubated for 48 hrs by Western blot analysis; format: functional, cell-based
HCT-116 [29] = assay: Downregulation of ND6 protein level in human HCT-116 cells at upto 4 uM incubated for 48 hrs by Western blot analysis; format: functional, cell-based

With `C(=C\c1ccc2ccccc2[n+]1CCCCCCCC[n+]1c(/C=C/c2ccc(N3CCCCC3)cc2)ccc2ccccc21)/c1ccc(N2CCCCC2)cc1.[I-].[I-]` the Activity (Quadruplex DNA [1]) was “Active”, the Activity (Quadruplex DNA [2]) was “Active” and the pKd (Quadruplex DNA [3]) was 7.22. For the same compound, the pKd (Quadruplex DNA [4]) was 7.22, the Activity (HCT-116 [5]) was “Active” and the Drug uptake [6] was “Active”. The pIC50 (HepG2) was < 4.40, the Activity (HCT-116 [7]) was “Active” and the Activity [8] was “Non-Toxic”. For the same compound, the Activity [9] was “Non-Toxic”, the pKd (Quadruplex DNA [10]) was 6.54 and the Activity (HCT-116 [11]) was “Active”. The pKd (DNA [12]) was < 5.33, the Activity (HFF-1) was “Active” and the Activity (Quadruplex DNA [13]) was “Active”. The Drug uptake [14] was “Active”, the Activity [15] was “Non-Toxic” and the pKd (Quadruplex DNA [16]) was 6.96. The Drug uptake [17] was “Not Active”, the Activity (HCT-116 [18]) was “Active” and the pIC50 (LoVo) was 4.87. The Activity (HCT-116 [19]) was “Active”, the Activity [20] was “Non-Toxic” and the Activity (DNA [21]) was “inactive”. For the same compound, the Drug uptake [22] was “Not Active”, the Activity (HCT-116 [23]) was “Active” and the Drug uptake [24] was “Not Active”. The Activity (HCT-116 [25]) was “Active”, the pKd (Quadruplex DNA [26]) was 7.22 and the Activity (HCT-116 [27]) was “Dose-Dependent Effect”. For the same compound, the Activity (HCT-116 [28]) was “Active” and the Activity (HCT-116 [29]) was “Active”.
